Test results reported in ChEMBL document CHEMBL2040749, “Novel polycyclic 'cage'-1,2-diamines as potential anti-tuberculosis agents” (2012).

Key:
Assay type in all cases: functional
[1] = test system: Mycobacterium tuberculosis; experiment: Antitubercular activity against multi-drug resistant Mycobacterium tuberculosis after 21 days by BACTEC MGIT 960 method; conditions: 504 h
In short: (§1)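 Compounds dissolved in 100% methanol (10 mg/mL stock), sonicated, filter-sterilised, diluted in sterile water; twofold serial dilutions, working range 8 to 0.125 µg/mL. Strains grown in Middlebrook 7H9 + OADC at 37 °C; inoculum adjusted to McFarland 1, diluted tenfold to 10^5 CFU/mL into MGIT tubes. Drug-free control received a 1:100 inoculum. MIC is the lowest dilution negative when the control turns positive. Triplicate.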

[2] = test system: Mycobacterium tuberculosis; experiment: Antitubercular activity against extensively drug-resistant Mycobacterium tuberculosis after 21 days by BACTEC MGIT 960 method; conditions: 504 h; in short: as §1
[3] = test system: Mycobacterium tuberculosis; experiment: Ratio of SQ109 MIC to compound MIC for multi-drug resistant Mycobacterium tuberculosis
[4] = test system: Mycobacterium tuberculosis; experiment: Ratio of SQ109 MIC to compound MIC for extensively drug-resistant Mycobacterium tuberculosis

## CC(C)=CCC/C(C)=C/CNCCNC1C2CC3CC(C2)CC1C3.Cl.Cl (stereo not drawn)
[1]
  MIC: 2 µg/mL
[2]
  MIC: 4 µg/mL

## CC(C)=CCC/C(C)=C/CNC(=O)CN1[C@H]2C3C4CC5C6C4C2C6[C@@]1(O)C53 (mixture of isomers)
[1]
  MIC: 4 µg/mL
[2]
  MIC: 8 µg/mL

## CC(C)=CCC/C(C)=C/CNCC(=O)N[C@]12O[C@H]3C4C5CC(C6C5C3C61)C42 (mixture of isomers)
[1]
  MIC: 4 µg/mL
[2]
  MIC: 8 µg/mL

## CC(C)=CCC/C(C)=C/CNCCN[C@@H]1C2C3CC4C5C3CC2C5C41.Cl.Cl (mixture of isomers)
[1]
  MIC: 4 µg/mL
[2]
  MIC: 8 µg/mL

## CC(C)=CCC/C(C)=C/CNCCN[C@]12O[C@H]3C4C5CC(C6C5C3C61)C42.Cl.Cl (mixture of isomers)
[1]
  MIC: 2 µg/mL
[2]
  MIC: 4 µg/mL

## CC(C)=CCC/C(C)=C/CNCCN[C@@H]1C2C3CC4C5C3C1C5[C@@H](O)C42.Cl.Cl (mixture of isomers)
[1]
  MIC: 2 µg/mL
[2]
  MIC: 4 µg/mL

## CC(C)=CCC/C(C)=C/CNCCN1[C@H]2C3C4CC5C6C4C2C6[C@@]1(O)C53.Cl.Cl (mixture of isomers)
[1]
  MIC: 2 µg/mL
[2]
  MIC: 4 µg/mL

## CC(C)=CCC/C(C)=C/CNCCNC1C2C3CC4C5CC(C42)C1C53.Cl.Cl (racemic)
[1]
  MIC: 1 µg/mL
[2]
  MIC: 2 µg/mL
[3]
  Ratio: 2
[4]
  Ratio: 2
